How the values were obtained:
Format in all cases: functional
A549 = assay: Cytotoxicity against human A549 cells
In short: (§1)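 Tested in a 60-cell-line human tumor panel screen; the read-out is growth inhibition, reported as GI50 for each cell line.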

[1] = Cytotoxicity against human UO31 cells
In short: (§2)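 Cell line run as part of the 60-cell-line screening panel; growth inhibition was reported as a GI50 for each line.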

SK-OV-3 = assay: Cytotoxicity against human SKOV3 cells; in short: as §1
MCF7 = assay: Cytotoxicity against human MCF7 cells; in short: as §1
ACHN = assay: Cytotoxicity against human ACHN cells; in short: as §1
SNB-19 = assay: Cytotoxicity against human SNB19 cells; in short: as §1
[2] = Cytotoxicity against human OVCAR5 cells; in short: as §1
SK-MEL-5 = assay: Cytotoxicity against human SK-MEL-5 cells; in short: as §1
NCI-H23 = assay: Cytotoxicity against human NCI-H23 cells; in short: as §1
SNB-75 = assay: Cytotoxicity against human SNB75 cells; in short: as §2
COLO 205 = assay: Cytotoxicity against human COLO205 cells; in short: as §1
NCI-H460 = assay: Cytotoxicity against human NCI-H460 cells; in short: as §1
[3] = Cytotoxicity against human OVCAR8 cells; in short: as §1
U-251 = assay: Cytotoxicity against human U251 cells; in short: as §2
[4] = Cytotoxicity against human UACC257 cells; in short: as §2
KM12 = assay: Cytotoxicity against human KM12 cells; in short: as §1
TK-10 = assay: Cytotoxicity against human TK10 cells; in short: as §2
DU-145 = assay: Cytotoxicity against human DU145 cells; in short: as §1
A498 = assay: Cytotoxicity against human A498 cells; in short: as §1
SK-MEL-2 = assay: Cytotoxicity against human SK-MEL-2 cells; in short: as §1
K562 = assay: Cytotoxicity against human K562 cells; in short: as §1
NCI-H322M = assay: Cytotoxicity against human NCI-H322M cells; in short: as §1
RXF 393 = assay: Cytotoxicity against human RXF393 cells; in short: as §1
MOLT-4 = assay: Cytotoxicity against human MOLT4 cells; in short: as §1
CAKI-1 = assay: Cytotoxicity against human Caki1 cells; in short: as §1
[5] = Cytotoxicity against human EKVX cells; in short: as §1
SF-295 = assay: Cytotoxicity against human SF295 cells; in short: as §1
[6] = Cytotoxicity against human OVCAR3 cells; in short: as §1
BT-549 = assay: Cytotoxicity against human BT549 cells; in short: as §1
M14 = assay: Cytotoxicity against human M14 cells; in short: as §1
[7] = Cytotoxicity against human OVCAR4 cells; in short: as §1
[8] = Cytotoxicity against human NCI-ADR-RES cells; in short: as §1
NCI-H226 = assay: Cytotoxicity against human NCI-H226 cells; in short: as §1
MDA-MB-468 = assay: Cytotoxicity against human MDA-MB-468 cells; in short: as §1
HOP-62 = assay: Cytotoxicity against human HOP62 cells; in short: as §1
MDA-MB-231 = assay: Cytotoxicity against human MDA-MB-231 cells; in short: as §1
CCRF-CEM = assay: Cytotoxicity against human CCRF-CEM cells
HCC 2998 = assay: Cytotoxicity against human HCC2998 cells; in short: as §1
SF-539 = assay: Cytotoxicity against human SF539 cells; in short: as §1
LOX IMVI = assay: Cytotoxicity against human LOXIMVI cells; in short: as §1
HT-29 = assay: Cytotoxicity against human HT-29 cells; in short: as §1
T47D = assay: Cytotoxicity against human T47D cells; in short: as §2
[9] = Cytotoxicity against human HCT15 cells; in short: as §1
[10] = Cytotoxicity against human UACC62 cells; in short: as §2
[11] = read-out: pLC50 (the source's name) (converted)

With `COc1cc(/C=C/c2cc(OC)c3ccn(C)c3c2)cc2c1O[C@]1(C)CC[C@@H](O)C(C)(C)[C@H]1C2` the GI50 (A549) was 1.91 µM, the CC50 (A549; [11]) was > 100 µM and the TGI (A549; read-out: pTGI (converted)) was > 100 µM. For the same molecule, the GI50 ([1]; UO-31) was 0.501 µM, the LC50 ([1]; UO-31) was > 100 µM and the TGI ([1]; UO-31, read-out: pTGI (converted)) was 3.02 µM. The GI50 (SK-OV-3) was 2.57 µM, the LC50 (SK-OV-3) was > 100 µM and the TGI (SK-OV-3; read-out: pTGI (converted)) was > 100 µM. It also gave a GI50 (MCF7) of 1.51 µM, an LC50 (MCF7) of 66.1 µM and a TGI (MCF7; read-out: pTGI (converted)) of 14.5 µM. The GI50 (ACHN) was 1 µM, the LC50 (concentration killing 50% of cells) (ACHN) was > 100 µM and the TGI (ACHN; read-out: pTGI (converted)) was 87.1 µM. For the same molecule, the GI50 (SNB-19) was 1.38 µM, the CC50 (SNB-19; [11]) was > 100 µM and the TGI (SNB-19; read-out: pTGI (converted)) was > 100 µM. The GI50 ([2]; OVCAR-5) was 4.57 µM, the CC50 ([2]; OVCAR-5, read-out: pLC50 (the source's name) (converted)) was > 100 µM and the TGI ([2]; OVCAR-5, read-out: pTGI (converted)) was 38 µM. The GI50 (SK-MEL-5) was 0.513 µM, the CC50 (SK-MEL-5; [11]) was 2.24 µM and the TGI (SK-MEL-5; read-out: pTGI (converted)) was 1.07 µM. The GI50 (NCI-H23) was 2.69 µM, the CC50 (NCI-H23; [11]) was > 100 µM and the TGI (NCI-H23; read-out: pTGI (converted)) was 57.5 µM. For the same molecule, the GI50 (SNB-75) was 0.363 µM, the CC50 (SNB-75; [11]) was > 100 µM and the TGI (SNB-75; read-out: pTGI (converted)) was 11.5 µM. For the same molecule, the GI50 (COLO 205) was 1.38 µM, the CC50 (COLO 205; [11]) was 6.61 µM and the TGI (COLO 205; read-out: pTGI (converted)) was 3.02 µM. It also gave a GI50 (NCI-H460) of 1.07 µM, a CC50 (NCI-H460; [11]) of 61.7 µM and a TGI (NCI-H460; read-out: pTGI (converted)) of 12 µM. For the same molecule, the GI50 ([3]; OVCAR-8) was 9.33 µM, the CC50 ([3]; OVCAR-8, read-out: pLC50 (the source's name) (converted)) was > 100 µM and the TGI ([3]; OVCAR-8, read-out: pTGI (converted)) was > 100 µM. For the same molecule, the GI50 (U-251) was 0.355 µM, the CC50 (U-251; [11]) was 69.2 µM and the TGI (U-251; read-out: pTGI (converted)) was 15.5 µM. For the same molecule, the GI50 ([4]; UACC-257) was 2.45 µM, the CC50 ([4]; UACC-257, read-out: pLC50 (the source's name) (converted)) was > 100 µM and the TGI ([4]; UACC-257, read-out: pTGI (converted)) was 35.5 µM. It also gave a GI50 (KM12) of 2 µM, a CC50 (KM12; [11]) of 41.7 µM and a TGI (KM12; read-out: pTGI (converted)) of 11.2 µM. For the same molecule, the GI50 (TK-10) was 3.16 µM, the LC50 (TK-10) was > 100 µM and the TGI (TK-10; read-out: pTGI (converted)) was 93.3 µM. The GI50 (DU-145) was 2.45 µM, the LC50 (50% lethal concentration) (DU-145) was > 100 µM and the TGI (DU-145; read-out: pTGI (converted)) was 66.1 µM. For the same molecule, the GI50 (A498) was 0.407 µM, the CC50 (A498; [11]) was > 100 µM and the TGI (A498; read-out: pTGI (converted)) was 8.13 µM. For the same molecule, the GI50 (SK-MEL-2) was 0.851 µM, the CC50 (SK-MEL-2; [11]) was > 100 µM and the TGI (SK-MEL-2; read-out: pTGI (converted)) was 20.4 µM. For the same molecule, the GI50 (K562) was 1 µM, the CC50 (K562; [11]) was > 100 µM and the TGI (K562; read-out: pTGI (converted)) was 33.1 µM. The GI50 (NCI-H322M) was 18.2 µM, the CC50 (NCI-H322M; [11]) was > 100 µM and the TGI (NCI-H322M; read-out: pTGI (converted)) was > 100 µM. For the same molecule, the GI50 (RXF 393) was 0.0447 µM, the LC50 (RXF 393) was 4.27 µM and the TGI (RXF 393; read-out: pTGI (converted)) was 0.275 µM. For the same molecule, the GI50 (MOLT-4) was 0.437 µM, the CC50 (MOLT-4; [11]) was > 100 µM and the TGI (MOLT-4; read-out: pTGI (converted)) was 8.51 µM. The GI50 (CAKI-1) was 0.692 µM, the LC50 (CAKI-1) was > 100 µM and the TGI (CAKI-1; read-out: pTGI (converted)) was 4.79 µM. It also gave a GI50 [5] of 1.58 µM, a TGI ([5]; read-out: pTGI (converted)) of 49 µM and a GI50 (SF-295; read-out: GI50) of 0.17 µM. It also gave a GI50 (SF-295; read-out: pGI50 (converted)) of 0.17 µM, a CC50 (SF-295; [11]) of 7.08 µM and a TGI (SF-295; read-out: pTGI (converted)) of 0.537 µM. The GI50 ([6]; OVCAR-3) was 6.46 µM, the CC50 ([6]; OVCAR-3, read-out: pLC50 (the source's name) (converted)) was 57.5 µM and the TGI ([6]; OVCAR-3, read-out: pTGI (converted)) was 23.4 µM. For the same molecule, the GI50 (BT-549) was 2.82 µM, the CC50 (BT-549; [11]) was > 100 µM and the TGI (BT-549; read-out: pTGI (converted)) was 30.9 µM. It also gave a GI50 (M14) of 0.575 µM, a CC50 (M14; [11]) of 45.7 µM and a TGI (M14; read-out: pTGI (converted)) of 16.6 µM. The GI50 ([7]; OVCAR-4) was 3.89 µM, the CC50 ([7]; OVCAR-4, read-out: pLC50 (the source's name) (converted)) was > 100 µM and the GI50 [8] was 6.46 µM. For the same molecule, the CC50 [8, 11] was > 100 µM, the TGI ([8]; read-out: pTGI (converted)) was > 100 µM and the GI50 (NCI-H226) was 6.03 µM. For the same molecule, the TGI (NCI-H226; read-out: pTGI (converted)) was > 100 µM, the GI50 (MDA-MB-468) was 1.23 µM and the LC50 (MDA-MB-468) was > 100 µM. It also gave a GI50 (HOP-62) of 0.617 µM, a CC50 (HOP-62; [11]) of 28.8 µM and a TGI (HOP-62; read-out: pTGI (converted)) of 3.8 µM. The GI50 (MDA-MB-231) was 1.48 µM, the LC50 (MDA-MB-231) was > 100 µM and the TGI (MDA-MB-231; read-out: pTGI (converted)) was 33.9 µM. For the same molecule, the GI50 (CCRF-CEM) was 0.457 µM, the CC50 (CCRF-CEM; [11]) was > 100 µM and the TGI (CCRF-CEM; read-out: pTGI (converted)) was 9.33 µM. For the same molecule, the GI50 (HCC 2998) was 5.25 µM, the CC50 (HCC 2998; [11]) was 75.9 µM and the TGI (HCC 2998; read-out: pTGI (converted)) was 25.1 µM. It also gave a GI50 (SF-539) of 0.214 µM, a CC50 (SF-539; [11]) of 57.5 µM and a TGI (SF-539; read-out: pTGI (converted)) of 5.5 µM. It also gave a GI50 (LOX IMVI) of 1.62 µM, a CC50 (LOX IMVI; [11]) of 79.4 µM and a TGI (LOX IMVI; read-out: pTGI (converted)) of 17 µM. The GI50 (HT-29) was 1.26 µM, the CC50 (HT-29; [11]) was 43.7 µM and the TGI (HT-29; read-out: pTGI (converted)) was 5.62 µM. The GI50 (T47D) was 4.37 µM, the CC50 (T47D; [11]) was > 100 µM and the TGI (T47D; read-out: pTGI (converted)) was 38.9 µM. The GI50 ([9]; HCT-15) was 1.15 µM, the CC50 ([9]; HCT-15, read-out: pLC50 (the source's name) (converted)) was 64.6 µM and the TGI ([9]; HCT-15, read-out: pTGI (converted)) was 6.31 µM. For the same molecule, the GI50 ([10]; UACC-62) was 0.355 µM, the CC50 ([10]; UACC-62, read-out: pLC50 (the source's name) (converted)) was 23.4 µM and the TGI ([10]; UACC-62, read-out: pTGI (converted)) was 2.19 µM.

Reference: ChEMBL document CHEMBL3232844, “Synthesis and structure activity relationships of schweinfurthin indoles” (2014)
